The source of these data is ChEMBL document CHEMBL3414433, “Discovery and profiling of a selective and efficacious Syk inhibitor” (J Med Chem, 2015).

As a reminder, the IC50 is the point on the concentration scale where inhibition reaches its midpoint. What is called inhibition in vivo is the share of the control response that was lost under treatment. As usually defined, the Kd is the equilibrium constant for the complex coming apart.

Data set [1] can be described thus: Clearance in Sprague-Dawley rat at 1 mg/kg, iv and 3 mg/kg, po administered as cassette dosing. In kind it is ADME, organism-based. To be noted: in vivo. In short, it runs like this: (§1)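 Rat PK: i.v. 1 mg/kg in NMP/PEG200 (3:7); p.o. 3 mg/kg in CMC/water/Tween (0.5:99:0.5). Exposure values dose normalized.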
Data set [2] can be described thus: Volume of distribution at steady state in Sprague-Dawley rat at 1 mg/kg, iv and 3 mg/kg, po administered as cassette dosing. The format is ADME, organism-based. To be noted: in vivo, read-out: Vdss. The method, boiled down: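 Rats were dosed i.v. at 1 mg/kg in NMP/PEG200 (3:7) and p.o. at 3 mg/kg in CMC/water/Tween (0.5:99:0.5). PK parameters were derived from blood concentration–time curves for both routes.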

The nature of data set [3]: Cytotoxicity against C57BL/6 mouse bone marrow cells assessed as growth inhibition preincubated for 4 days followed by [3H]-thymidine addition measured after 5 hrs by betaplate counting analysis. The format is cell-based, Bone marrow cell. The settings on record: Mus musculus, C57BL/6, Bone marrow cell.
Data set [4] deals with Rattus norvegicus. Description: In vivo inhibition of Syk in Lewis rat assessed as reduction in FcgR-induced SLP76 phosphorylation in peripheral blood monocytes at 22 mg/kg, po measured after 2 hrs relative to vehicle-treated control. The format is functional. In short, it runs like this: (§2)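 Single oral dose of 22 mg/kg to Lewis rats; blood sampled at 2, 4 and 24 h after dosing for compound level and ex vivo FcγR-induced phospho-SLP76 in peripheral blood monocytes.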

The target in data set [5] is Tyrosine-protein kinase JAK2 (Homo sapiens, UniProt O60674). The data set is described as follows: Competitive binding affinity to human JAK2.
A short description of data set [6]: Drug uptake in Lewis rat blood at 22 mg/kg, po measured after 2 hrs. The settings on record: read-out: Drug uptake. The format is ADME, organism-based. The arrangement: dose 22 mg/kg, route oral. The method, boiled down:
as §2

Data set [7] is described as follows: Drug metabolism in liver microsomes (unknown origin). In kind it is ADME. In general terms: Liver microsomes are a subcellular fraction often used to study metabolism.
In data set [8] the test system is Rattus norvegicus. The data set is described as follows: Antiarthritic activity in Lewis rat collagen-induced arthritis model assessed as reduction of proteoglycan loss in hind paw at 3 to 30 mg/kg, po qd administered on day 15 post immunization measured after day 28 by Giemsa/safranin O staining-based assay. The format is functional, organism-based. In short, it runs like this:
(§3)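 Female Lewis rats (140−160 g), arthritis induced by porcine collagen immunization (day 0) and boost (day 7); rats with swollen joints randomized, dosed orally once daily from day 15 to day 28. Hind paws taken on day 28, fixed in 10% buffered formalin for 48 h, decalcified over 16 days, paraffin-embedded; 3 μm sections stained with Giemsa and safranin O and scored.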

Data set [9] is filed under the species Rattus norvegicus. Description: Drug metabolism in rat. In kind it is ADME, organism-based. To be noted: in vivo.
The target in data set [10] is Serine/threonine-protein kinase PAK 4 (Homo sapiens, UniProt O96013). Description: Competitive binding affinity to human PAK4.
A short description of data set [11]: Drug uptake in blood of Lewis rat collagen-induced arthritis model at 30 mg/kg, po qd administered on day 15 post immunization measured at 24 hrs on day 18. In kind it is ADME, organism-based. The arrangement: dose 30 mg/kg, route oral. To be noted: read-out: Drug uptake. The method, boiled down:
(§4)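 Collagen-arthritic Lewis rats given 3, 10 or 30 mg/kg p.o. once daily from day 15; blood levels measured on day 18 (third day of treatment) at 4, 8 and 24 h after dosing.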

For data set [12], the system named is Rattus norvegicus. The data set is described as follows: Antiarthritic activity in Lewis rat collagen-induced arthritis model assessed as reduction of joint damage/erosions in hind paw at 3 to 30 mg/kg, po qd administered on day 15 post immunization measured after day 28 by Giemsa/safranin O staining-based assay. The format is functional, organism-based. In short, it runs like this:
as §3

Data set [13] deals with STE20-like serine/threonine-protein kinase (Homo sapiens, UniProt Q9H2G2). Description: Competitive binding affinity to human SLK.
Data set [14] can be described thus: Drug uptake in blood of Lewis rat collagen-induced arthritis model at 3 mg/kg, po qd administered on day 15 post immunization measured at 8 hrs on day 18. The format is ADME, organism-based. More on the design: dose 3 mg/kg, route oral. To be noted: read-out: Drug uptake. In short, it runs like this:
as §4

For data set [15], the species on record is Canis familiaris. The data set is described as follows: Hepatotoxicity in dog assessed as portal inflammation measured for 4 weeks by GLP study. The format is toxicity, organism-based, Canis lupus familiaris. To be noted: in vivo, 672 h.
Data set [16] is filed under the species Canis familiaris. The data set is described as follows: Hepatotoxicity in dog assessed as bile plugs measured for 4 weeks by GLP study. In kind it is toxicity, organism-based, Canis lupus familiaris. The settings on record: in vivo, 672 h.
The test system of data set [17] is Canis familiaris. Description: Dose normalized AUC in Beagle dog at 0.3 mg/kg, po. In kind it is ADME, organism-based, Canis lupus familiaris. More on the design: dose 0.3 mg/kg, route oral. The settings on record: in vivo. In short, it runs like this:
(§5)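 One-in-one dosing in Beagle dogs: i.v. 0.1 mg/kg in NMP/PEG200 (3:7); p.o. 0.3 mg/kg in MC/water (0.5:99.5). Exposure values dose normalized.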

The subject of data set [18] is Canis familiaris. Description: Dose normalized Cmax in Beagle dog at 0.1 mg/kg, iv and 0.3 mg/kg, po. In kind it is ADME, organism-based, Canis lupus familiaris. The settings on record: in vivo. In short, it runs like this:
as §5

The target in data set [19] is T1, Tyrosine-protein kinase SYK (Homo sapiens, UniProt P43405). The data set is described as follows: Competitive binding affinity to human SYK. The method, boiled down:
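Kd was then determined for the kinases affected at that concentration.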

The target in data set [20] is T2, Tyrosine-protein kinase ZAP-70 (Homo sapiens, UniProt P43403).
T2 sequence (P43403 whole entry): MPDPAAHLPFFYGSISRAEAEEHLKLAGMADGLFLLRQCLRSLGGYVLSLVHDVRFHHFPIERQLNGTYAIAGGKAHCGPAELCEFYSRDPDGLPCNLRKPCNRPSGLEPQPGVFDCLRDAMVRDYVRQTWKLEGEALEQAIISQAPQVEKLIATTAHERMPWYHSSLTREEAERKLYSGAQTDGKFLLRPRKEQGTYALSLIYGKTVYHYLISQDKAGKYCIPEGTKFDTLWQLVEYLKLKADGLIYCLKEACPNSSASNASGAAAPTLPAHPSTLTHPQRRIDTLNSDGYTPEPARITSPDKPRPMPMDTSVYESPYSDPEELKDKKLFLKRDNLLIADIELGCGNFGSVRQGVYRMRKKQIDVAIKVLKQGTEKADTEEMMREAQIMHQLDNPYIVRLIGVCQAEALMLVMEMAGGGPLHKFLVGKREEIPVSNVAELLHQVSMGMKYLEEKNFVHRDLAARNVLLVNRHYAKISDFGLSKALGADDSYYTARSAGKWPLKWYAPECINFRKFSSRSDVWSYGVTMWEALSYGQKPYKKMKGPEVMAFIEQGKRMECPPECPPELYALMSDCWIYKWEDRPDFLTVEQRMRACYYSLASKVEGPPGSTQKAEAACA
Description: Inhibition of human ZAP70.

The target in data set [21] is T1, Tyrosine-protein kinase SYK. Description: Inhibition of Syk in anti-CD32 stimulated CD14+ human monocytes assessed as phospho-SLP76 level preincubated for 30 mins followed by anti-CD32 stimulation measured after 5 mins by flow cytometric analysis. A general note: A flow cytometer gives signals particle by particle.
In data set [22] the test system is Rattus norvegicus. Description: Dose normalized AUC in Sprague-Dawley rat at 1 mg/kg, iv administered as cassette dosing. The format is ADME, organism-based. The arrangement: dose 1 mg/kg, route intravenous. The settings on record: in vivo. The method, boiled down:
as §1

The nature of data set [23]: Drug uptake in blood of Lewis rat collagen-induced arthritis model at 10 mg/kg, po qd administered on day 15 post immunization measured at 24 hrs on day 18. The format is ADME, organism-based. More on the design: dose 10 mg/kg, route oral. The settings on record: read-out: Drug uptake. The method, boiled down: as §4
In data set [24] the target is Serine/threonine-protein kinase PAK 6 (Homo sapiens, UniProt Q9NQU5). The data set is described as follows: Competitive binding affinity to human PAK6.

The source made the active and inactive calls. No cut-off for these calls is given here.

Serine/threonine-protein kinase PAK 4, sequence (O96013 whole entry): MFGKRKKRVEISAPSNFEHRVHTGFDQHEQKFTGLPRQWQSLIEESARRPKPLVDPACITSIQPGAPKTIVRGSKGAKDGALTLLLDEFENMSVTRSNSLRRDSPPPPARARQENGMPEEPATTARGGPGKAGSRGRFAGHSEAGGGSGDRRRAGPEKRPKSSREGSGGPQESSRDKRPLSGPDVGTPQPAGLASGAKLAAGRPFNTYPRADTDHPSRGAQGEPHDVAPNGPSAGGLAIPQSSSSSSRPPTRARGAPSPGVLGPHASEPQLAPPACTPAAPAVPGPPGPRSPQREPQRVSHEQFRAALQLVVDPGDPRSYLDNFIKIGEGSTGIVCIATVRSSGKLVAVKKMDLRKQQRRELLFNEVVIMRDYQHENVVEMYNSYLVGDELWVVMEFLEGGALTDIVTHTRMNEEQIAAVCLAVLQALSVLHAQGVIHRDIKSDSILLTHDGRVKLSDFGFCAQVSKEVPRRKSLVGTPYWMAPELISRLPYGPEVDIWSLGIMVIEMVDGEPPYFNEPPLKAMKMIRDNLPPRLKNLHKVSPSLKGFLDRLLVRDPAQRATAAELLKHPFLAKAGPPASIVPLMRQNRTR
Tyrosine-protein kinase JAK2, sequence (O60674 whole entry): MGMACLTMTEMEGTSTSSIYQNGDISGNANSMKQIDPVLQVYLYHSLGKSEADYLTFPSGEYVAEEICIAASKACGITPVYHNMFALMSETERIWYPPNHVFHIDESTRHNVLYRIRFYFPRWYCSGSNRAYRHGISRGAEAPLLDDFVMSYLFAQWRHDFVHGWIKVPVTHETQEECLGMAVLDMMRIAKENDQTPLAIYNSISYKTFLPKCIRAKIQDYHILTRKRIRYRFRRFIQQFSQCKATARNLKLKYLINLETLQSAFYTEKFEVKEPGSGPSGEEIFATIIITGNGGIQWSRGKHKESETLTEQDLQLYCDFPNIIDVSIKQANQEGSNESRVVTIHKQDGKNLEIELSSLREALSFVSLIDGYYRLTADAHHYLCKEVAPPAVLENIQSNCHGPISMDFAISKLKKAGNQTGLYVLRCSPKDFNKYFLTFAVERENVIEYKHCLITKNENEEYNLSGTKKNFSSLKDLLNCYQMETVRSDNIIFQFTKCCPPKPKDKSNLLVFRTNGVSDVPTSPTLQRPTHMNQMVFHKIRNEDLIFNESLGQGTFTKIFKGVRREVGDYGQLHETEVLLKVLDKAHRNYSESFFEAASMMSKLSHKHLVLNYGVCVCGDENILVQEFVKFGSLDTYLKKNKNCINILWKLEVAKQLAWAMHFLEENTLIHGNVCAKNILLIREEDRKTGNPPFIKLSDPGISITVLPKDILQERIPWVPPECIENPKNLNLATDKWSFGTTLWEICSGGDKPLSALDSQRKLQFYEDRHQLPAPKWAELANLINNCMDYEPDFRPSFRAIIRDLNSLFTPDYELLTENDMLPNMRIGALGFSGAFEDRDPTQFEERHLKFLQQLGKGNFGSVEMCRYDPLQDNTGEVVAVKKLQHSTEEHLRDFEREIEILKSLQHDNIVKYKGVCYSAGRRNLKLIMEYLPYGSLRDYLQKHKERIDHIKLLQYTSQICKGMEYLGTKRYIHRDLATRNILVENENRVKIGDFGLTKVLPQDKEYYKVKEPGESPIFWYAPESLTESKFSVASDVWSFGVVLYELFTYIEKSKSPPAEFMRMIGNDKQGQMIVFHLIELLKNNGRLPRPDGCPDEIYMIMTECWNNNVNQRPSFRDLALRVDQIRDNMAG
Serine/threonine-protein kinase PAK 6, sequence (Q9NQU5 whole entry): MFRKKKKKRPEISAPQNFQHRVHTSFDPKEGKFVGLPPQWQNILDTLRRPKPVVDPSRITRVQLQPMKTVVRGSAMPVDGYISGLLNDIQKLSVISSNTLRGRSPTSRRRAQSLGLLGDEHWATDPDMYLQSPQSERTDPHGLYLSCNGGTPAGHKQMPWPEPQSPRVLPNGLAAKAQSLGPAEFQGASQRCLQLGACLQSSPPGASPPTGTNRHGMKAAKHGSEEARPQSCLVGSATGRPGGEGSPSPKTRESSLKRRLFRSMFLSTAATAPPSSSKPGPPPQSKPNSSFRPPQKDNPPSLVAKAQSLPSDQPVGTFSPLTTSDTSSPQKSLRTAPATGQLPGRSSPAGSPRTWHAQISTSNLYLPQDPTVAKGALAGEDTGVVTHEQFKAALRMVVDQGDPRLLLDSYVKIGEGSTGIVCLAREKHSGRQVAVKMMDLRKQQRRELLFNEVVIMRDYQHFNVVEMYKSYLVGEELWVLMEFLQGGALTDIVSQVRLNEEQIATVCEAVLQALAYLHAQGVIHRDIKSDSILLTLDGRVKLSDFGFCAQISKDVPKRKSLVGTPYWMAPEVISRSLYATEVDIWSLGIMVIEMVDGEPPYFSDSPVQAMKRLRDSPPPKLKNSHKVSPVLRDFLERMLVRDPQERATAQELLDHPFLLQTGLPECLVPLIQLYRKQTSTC
STE20-like serine/threonine-protein kinase, sequence (Q9H2G2 whole entry): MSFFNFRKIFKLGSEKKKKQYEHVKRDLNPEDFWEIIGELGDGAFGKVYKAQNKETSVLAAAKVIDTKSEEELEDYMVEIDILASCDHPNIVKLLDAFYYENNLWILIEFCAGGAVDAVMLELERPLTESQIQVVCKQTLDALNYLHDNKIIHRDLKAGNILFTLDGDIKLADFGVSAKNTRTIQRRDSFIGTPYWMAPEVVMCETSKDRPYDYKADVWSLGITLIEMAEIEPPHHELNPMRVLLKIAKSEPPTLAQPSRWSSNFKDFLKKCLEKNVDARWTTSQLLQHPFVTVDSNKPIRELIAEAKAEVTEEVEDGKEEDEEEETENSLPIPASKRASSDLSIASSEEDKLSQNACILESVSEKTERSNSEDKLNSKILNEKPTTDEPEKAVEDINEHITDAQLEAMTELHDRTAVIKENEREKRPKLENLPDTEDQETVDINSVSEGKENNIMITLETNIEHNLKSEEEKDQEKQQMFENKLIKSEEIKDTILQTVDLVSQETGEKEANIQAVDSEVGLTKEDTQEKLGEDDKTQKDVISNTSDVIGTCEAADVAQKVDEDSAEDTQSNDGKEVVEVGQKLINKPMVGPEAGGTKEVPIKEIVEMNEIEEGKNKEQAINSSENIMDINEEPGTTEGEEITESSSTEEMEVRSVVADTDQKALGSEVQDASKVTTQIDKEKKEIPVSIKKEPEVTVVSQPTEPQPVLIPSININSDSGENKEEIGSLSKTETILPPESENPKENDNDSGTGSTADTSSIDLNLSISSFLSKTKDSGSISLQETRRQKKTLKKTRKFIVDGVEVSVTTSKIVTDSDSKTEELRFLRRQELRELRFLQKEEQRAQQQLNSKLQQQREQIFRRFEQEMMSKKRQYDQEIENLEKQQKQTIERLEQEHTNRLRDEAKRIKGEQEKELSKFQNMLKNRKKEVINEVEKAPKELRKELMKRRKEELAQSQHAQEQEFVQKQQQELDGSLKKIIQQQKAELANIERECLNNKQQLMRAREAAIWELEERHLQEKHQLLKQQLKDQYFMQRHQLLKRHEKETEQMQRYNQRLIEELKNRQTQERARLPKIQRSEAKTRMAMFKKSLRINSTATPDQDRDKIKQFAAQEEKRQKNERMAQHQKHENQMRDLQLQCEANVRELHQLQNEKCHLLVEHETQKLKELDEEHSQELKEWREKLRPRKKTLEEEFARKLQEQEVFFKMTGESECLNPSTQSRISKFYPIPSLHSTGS

`NC(=O)c1nnc(N[C@@H]2CCCC[C@@H]2N)nc1Nc1cccc2cc[nH]c12` came in with a clearance in [1] of 31 mL/min/kg. Further, in data set [2], the Vd is 16.4 L/kg. Besides, the IC50 was determined as 9020 nM in data set [3], 251 nM in [20] and 367 nM in data set [21]. Moreover, the inhibition in vivo at 22 mg/kg in the data set on Rattus norvegicus [4] is 90%. In addition, the Kd came to 53 nM in data set [5]; 17 nM in data set [10]; 380 nM in [13]; 0.64 nM in data set [19]; 110 nM in [24]. Besides, in data set [6], the concentration at 2 h was determined as 900 nM. The Drug metabolism result (in [7]; in the data set listed under Rattus norvegicus [9]) was “metabolite_notdetected” in each case. Also, the result in the data set with Rattus norvegicus [8] and in the data set on Rattus norvegicus [12] was Active. For the same compound, the concentration at 24 h came to 461 nM in data set [11] and 156 nM in [23]. Also, the concentration at 8 h in [14] was determined as 65 nM. The Activity result in the data set filed under Canis familiaris [15] and in the data set filed under Canis familiaris [16] was “Toxic” in each case. In addition, the results for the AUC/dose in the data set with Canis familiaris [17] and in the data set on Rattus norvegicus [22] were 1836 nM·h and 1459 nM·h, respectively. Besides, the Cmax/dose in the data set with Canis familiaris [18] turned out to be 139 nM.
